Laboratory results reported in ChEMBL document CHEMBL2407076, “cis-Restricted 3-aminopyrazole analogues of combretastatins: synthesis from plant polyalkoxybenzenes and biological evaluation in the cytotoxicity and phenotypic sea urchin embryo assays” (2013).
Calls of active or inactive are those of the source.

Key:
[1] = Growth inhibition of human NCI60 cells at 10 uM after 48 hrs by SRB assay; type: functional; details: NCI60, 48 h, read-out: GI
Summary of the method: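 Tested in the NCI60 single-dose screen at 10 μM. The value is the mean percent inhibition of cell growth across the panel.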

[2] = tested on: Paracentrotus lividus; assay: Antiproliferative activity against sea urchin embryo assessed as cleavage alteration compound treated at 45 to 55 mins prior to first mitotic cycle completion and measured at 2.5 to 5.5 hrs post fertilization; type: functional
Summary of the method: (§1)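 Fertilized eggs were treated 8−20 min after fertilization. The embryos were held at room temperature in filtered seawater as a monolayer of up to 2000 embryos/mL. Compounds were given as 2-fold decreasing concentrations from a 10 mM DMSO stock diluted 10-fold in 95% EtOH, with DMSO ≤0.05% and EtOH ≤1%. Embryos were scored by light microscopy. The value is the effective threshold concentration, measured in duplicate.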

[3] = tested on: Paracentrotus lividus; assay: Microtubule destabilizing activity in sea urchin embryo assessed as embryo spinning compound treated just after hatching at 8 to 10 hrs post fertilization and measured after 15 mins to 20 hrs of treatment
[4] = tested on: Paracentrotus lividus; assay: Antiproliferative activity against sea urchin embryo assessed as cleavage arrest compound treated at 45 to 55 mins prior to first mitotic cycle completion and measured at 2.5 to 5.5 hrs post fertilization; type: functional; summary of the method: as §1
[5] = tested on: K562; assay: Growth inhibition of human K562 cells after 48 hrs by SRB assay; type: functional; details: K562, 48 h
Summary of the method: (§2)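 Tested in the NCI60 anticancer drug screen. GI50 is the concentration giving 50% cell growth inhibition. For the panel-wide line, the value is the mean GI50 across the panel.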

[6] = tested on: OVCAR-8; assay: Growth inhibition of human OVCAR8 cells after 48 hrs by SRB assay; type: functional, cell-based; summary of the method: as §2
[7] = tested on: HL-60(TB); assay: Growth inhibition of human HL-60(TB) cells after 48 hrs by SRB assay; type: functional; details: HL-60, 48 h
Summary of the method: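 Tested in the NCI60 anticancer drug screen. HL-60(TB) is one of the leukemia lines in the panel. Value reported as GI50, the concentration needed for 50% inhibition of cell growth.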

[8] = tested on: NCI/ADR-RES; assay: Growth inhibition of human NCI/ADR-RES cells after 48 hrs by SRB assay; type: functional, cell-based; summary of the method: as §2
[9] = tested on: SW-620; assay: Growth inhibition of human SW620 cells after 48 hrs by SRB assay; type: functional; details: SW-620, 48 h; summary of the method: as §2
[10] = tested on: OVCAR-3; assay: Growth inhibition of human OVCAR3 cells after 48 hrs by SRB assay; type: functional; details: OVCAR-3, 48 h; summary of the method: as §2
[11] = tested on: KM12; assay: Growth inhibition of human KM12 cells after 48 hrs by SRB assay; type: functional; details: KM12, 48 h; summary of the method: as §2
[12] = tested on: SR; assay: Growth inhibition of human SR cells after 48 hrs by SRB assay; type: functional; summary of the method: as §2
[13] = Growth inhibition of human NCI60 cells after 48 hrs by SRB assay; type: functional; details: NCI60, 48 h; summary of the method: as §2
[14] = tested on: NCI-H522; assay: Growth inhibition of human NCI-H522 cells after 48 hrs by SRB assay; type: functional; details: NCI-H522, 48 h; summary of the method: as §2
[15] = tested on: MDA-MB-435; assay: Growth inhibition of human MDA-MB-435 cells after 48 hrs by SRB assay; type: functional; details: MDA-MB-435, 48 h; summary of the method: as §2

| Compound | inhibition of growth at 10 µM [1] [%] | EC [2] [µM] | EC [3] [µM] | EC [4] [µM] | GI50 [5] [nM] | growth inhibition (GI) [6] | GI50 [7] [nM] | growth inhibition (GI) [8] | GI50 [9] [nM] | GI50 [10] [nM] | GI50 [11] [nM] | GI50 [12] [nM] | GI50 [13] [nM] | GI50 [14] [nM] | GI50 [15] [nM] |
| --- | --- | --- | --- | --- | --- | --- | --- | --- | --- | --- | --- | --- | --- | --- | --- |
| COc1ccc(-c2c(N)n[nH]c2-c2cc3c(c(OC)c2OC)OCO3)cc1 | 3.38 | >4 | >4 | >4 |  |  |  |  |  |  |  |  |  |  |  |
| COc1ccc(-c2c(N)n[nH]c2-c2cc(OC)c(OC)c(OC)c2)cc1 | 75.8 | 0.1 | >10 | 1 | < 100 | Active | < 100 | Active | < 100 | < 100 | < 100 | < 100 | 302 |  |  |
| COc1ccc(-c2c(N)n[nH]c2-c2cc(OC)c3c(c2)OCCO3)cc1 | 32 | 1 | >5 | >4 |  |  |  |  |  |  |  |  |  |  |  |
| COc1ccc(-c2[nH]nc(N)c2-c2cc(OC)c(OC)c(OC)c2)cc1 | 89.2 | 0.01 | 1 | 0.05 |  | Active |  | Active |  |  |  |  | 46 | < 10 | < 10 |
| COc1ccc(-c2[nH]nc(N)c2-c2cc3c(c(OC)c2OC)OCO3)cc1 |  | >4 | >4 | >4 |  |  |  |  |  |  |  |  |  |  |  |
| COc1ccc(-c2c(N)n[nH]c2-c2cc(OC)c3c(c2OC)OCO3)cc1 |  | 4 | >4 | >4 |  |  |  |  |  |  |  |  |  |  |  |
| COc1ccc(-c2[nH]nc(N)c2-c2cc(OC)c3c(c2)OCO3)cc1 | 46 | 0.2 | >10 | >4 |  | Active |  | Active |  |  |  |  | 4370 |  |  |
| COc1ccc(-c2c(N)n[nH]c2-c2cc(OC)c3c(c2)OCO3)cc1 | 18.1 | 1 | >5 | >4 |  |  |  |  |  |  |  |  |  |  |  |
| COc1ccc(-c2[nH]nc(N)c2-c2cc(OC)c3c(c2OC)OCO3)cc1 |  | >4 | >4 | >4 |  |  |  |  |  |  |  |  |  |  |  |
